Measurements as given in ChEMBL document CHEMBL3259694, “Design and synthesis of molecular probes for the determination of the target of the anthelmintic drug praziquantel” (Bioorg Med Chem Lett, 2014).
Calls of active or inactive are those of the source. No cut-off for these calls is given here.

Key:
Schistosoma mansoni [1] = test: Anthelmintic activity against sexually mature Schistosoma mansoni PR-1 adult worm assessed as parasite death incubated for overnight measured after 7 days drug wash-out period by stereomicroscopic analysis; type: functional, organism-based; settings: PR-1, 168 h
In short: (§1)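 Adult male worms exposed in vitro overnight to a range of concentrations, then washed and kept 7 days in drug-free medium. Motility, contraction and survival were scored at day 7. EC50 was taken from dose-response curves of percent worms alive at day 7 against log concentration, as mean and SEM of three replicates, with 95% confidence intervals.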

[2] = Solubility in 1% DMSO at 300 uM; type: physicochemical
Schistosoma mansoni [3] = test: Anthelmintic activity against sexually mature Schistosoma mansoni PR-1 adult worm assessed as loosely curled worm with little movement at >100 uM incubated for overnight measured after 7 days drug wash-out period by stereomicroscopic analysis; type: functional, organism-based; in short: as §1
Schistosoma mansoni [4] = test: Anthelmintic activity against sexually mature Schistosoma mansoni PR-1 adult worm assessed immediate worm contraction by stereomicroscopic analysis; type: functional, organism-based
In short: (§2)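 Adult male worms were watched for contraction, shortening or paralysis at once on addition of the compound. Worms were then kept overnight in its presence before washout.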

Schistosoma mansoni [5] = test: Anthelmintic activity against sexually mature Schistosoma mansoni PR-1 adult worm assessed immediate worm shortening by stereomicroscopic analysis; type: functional, organism-based; in short: as §2
[6] = Solubility in 1% DMSO at >300 uM; type: physicochemical
Schistosoma mansoni [7] = test: Anthelmintic activity against sexually mature Schistosoma mansoni PR-1 adult worm assessed as worm contractility without movement at >40 uM incubated for overnight measured after 7 days drug wash-out period by stereomicroscopic analysis; type: functional, organism-based; in short: as §1
Schistosoma mansoni [8] = test: Anthelmintic activity against sexually mature Schistosoma mansoni PR-1 adult worm assessed immediate worm paralysis by stereomicroscopic analysis; type: functional, organism-based; in short: as §2
Schistosoma mansoni [9] = test: Anthelmintic activity against sexually mature Schistosoma mansoni PR-1 adult worm assessed as parasite death by measuring worm contractility at 1 uM incubated for overnight measured after 7 days drug wash-out period by stereomicroscopic analysis; type: functional, organism-based; in short: as §1
Schistosoma mansoni [10] = test: Anthelmintic activity against sexually mature Schistosoma mansoni PR-1 adult worm assessed as worm contractility and little movement at >60 uM incubated for overnight measured after 7 days drug wash-out period by stereomicroscopic analysis; type: functional, organism-based; in short: as §1
Schistosoma mansoni [11] = test: Anthelmintic activity against sexually mature Schistosoma mansoni PR-1 adult worm assessed as parasite death by measuring worm contractility at 0.3 uM incubated for overnight measured after 7 days drug wash-out period by stereomicroscopic analysis; type: functional, organism-based; in short: as §1

Compound: C#CCN(C(=O)c1ccc(C2(C(F)(F)F)N=N2)cc1)c1ccc(C(=O)N2CC(=O)N3CCc4ccccc4[C@@H]3C2)cc1
- EC50 (Schistosoma mansoni [1]): 132 µM
- solubility [2]: soluble
- Activity (Schistosoma mansoni [3]): Active
- Activity (Schistosoma mansoni [4]): inactive
- Activity (Schistosoma mansoni [5]): inactive

Compound: C#CCN(Cc1ccc(C(=O)N2CC(=O)N3CCc4ccccc4[C@@H]3C2)cc1)C(=O)CCCCCNC(=O)CCC1(C)N=N1
- EC50 (Schistosoma mansoni [1]): > 300 µM
- solubility [6]: soluble

Compound: Cc1cc(C)n2c1C=C1C=CC(CCC(=O)N3CC(=O)N4CCc5ccccc5[C@@H]4C3)=[N+]1[B-]2(F)F
- EC50 (Schistosoma mansoni [1]): 53.3 µM
- Activity (Schistosoma mansoni [7]): Active
- Activity (Schistosoma mansoni [4]): inactive
- Activity (Schistosoma mansoni [8]): inactive

Compound: O=C(C1CCCCC1)N1CC(=O)N2CCc3ccccc3C2C1 (racemic) [PRAZIQUANTEL]
- Activity (Schistosoma mansoni [9]): Active
- EC50 (Schistosoma mansoni [1]): 2.5 µM

Compound: O=C(C1CCCCC1)N1CC(=O)N2CCc3ccccc3[C@H]2C1
- Activity (Schistosoma mansoni [10]): Active
- EC50 (Schistosoma mansoni [1]): 78.1 µM

Compound: O=C(C1CCCCC1)N1CC(=O)N2CCc3ccccc3[C@@H]2C1 [PRAZIQUANTEL, (R)-]
- Activity (Schistosoma mansoni [11]): Active
- EC50 (Schistosoma mansoni [1]): 0.5 µM
